ChEMBL document CHEMBL4052694, “Discovery of novel 5-oxa-2,6-diazaspiro[3.4]oct-6-ene derivatives as potent, selective, and orally available somatostatin receptor subtype 5 (SSTR5) antagonists for treatment of type 2 diabetes mellitus” (Bioorg Med Chem, 2017)
Values after ≈ are worked out from the molar mass of the structure shown. Active and inactive are the calls of the source. No cut-off for these calls is given here.

Legend:
[1] = biological target: T1, Somatostatin receptor type 5 (Mus musculus, UniProt O08858); test: Antagonist activity at mouse SSTR5 expressed in CHO cells assessed as inhibition of SST14-induced forskolin-stimulated intracellular cAMP level incubated for 15 mins followed by forskolin stimulation for 30 mins by HTRF assay; assay type: functional, cell-based
T1 sequence (O08858 whole entry): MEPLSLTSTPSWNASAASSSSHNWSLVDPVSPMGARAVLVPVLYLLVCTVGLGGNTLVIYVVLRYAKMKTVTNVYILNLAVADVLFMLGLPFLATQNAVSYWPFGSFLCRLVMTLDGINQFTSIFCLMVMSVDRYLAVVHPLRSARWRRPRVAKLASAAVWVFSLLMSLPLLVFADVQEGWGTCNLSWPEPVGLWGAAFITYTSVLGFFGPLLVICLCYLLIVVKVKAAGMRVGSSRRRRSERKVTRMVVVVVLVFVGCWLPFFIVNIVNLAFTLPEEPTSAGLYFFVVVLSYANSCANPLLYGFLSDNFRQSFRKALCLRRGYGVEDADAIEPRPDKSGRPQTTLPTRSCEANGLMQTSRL

[2] = biological target: Somatostatin receptor type 5 (Homo sapiens, UniProt P35346); test: Antagonist activity at human SSTR5 expressed in CHO cells assessed as inhibition of SST14-induced forskolin-stimulated intracellular cAMP level incubated for 15 mins followed by forskolin stimulation for 30 mins by HTRF assay; assay type: functional, cell-based
Somatostatin receptor type 5 (Homo sapiens, UniProt P35346), sequence (P35346 whole entry): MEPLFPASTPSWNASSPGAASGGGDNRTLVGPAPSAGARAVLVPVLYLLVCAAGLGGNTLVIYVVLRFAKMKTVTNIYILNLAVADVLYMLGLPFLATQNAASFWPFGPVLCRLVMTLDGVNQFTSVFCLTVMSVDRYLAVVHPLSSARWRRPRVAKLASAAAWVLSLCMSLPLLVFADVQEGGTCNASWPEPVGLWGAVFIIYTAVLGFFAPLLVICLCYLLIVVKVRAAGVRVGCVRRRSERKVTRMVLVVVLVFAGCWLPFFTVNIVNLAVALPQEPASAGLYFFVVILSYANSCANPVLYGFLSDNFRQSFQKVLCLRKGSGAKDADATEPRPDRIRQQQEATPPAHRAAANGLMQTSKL

hERG (KCNH2) = hERG (KCNH2) (Homo sapiens, UniProt Q12809); test: Inhibition of human ERG expressed in CHO cells assessed as decrease in peak tail current at 30 uM after 5 mins at -80 mV holding potential by patch clamp assay relative to control; assay type: cell-based; details: CHO cells expressing human ERG
hERG (KCNH2), sequence (Q12809 whole entry): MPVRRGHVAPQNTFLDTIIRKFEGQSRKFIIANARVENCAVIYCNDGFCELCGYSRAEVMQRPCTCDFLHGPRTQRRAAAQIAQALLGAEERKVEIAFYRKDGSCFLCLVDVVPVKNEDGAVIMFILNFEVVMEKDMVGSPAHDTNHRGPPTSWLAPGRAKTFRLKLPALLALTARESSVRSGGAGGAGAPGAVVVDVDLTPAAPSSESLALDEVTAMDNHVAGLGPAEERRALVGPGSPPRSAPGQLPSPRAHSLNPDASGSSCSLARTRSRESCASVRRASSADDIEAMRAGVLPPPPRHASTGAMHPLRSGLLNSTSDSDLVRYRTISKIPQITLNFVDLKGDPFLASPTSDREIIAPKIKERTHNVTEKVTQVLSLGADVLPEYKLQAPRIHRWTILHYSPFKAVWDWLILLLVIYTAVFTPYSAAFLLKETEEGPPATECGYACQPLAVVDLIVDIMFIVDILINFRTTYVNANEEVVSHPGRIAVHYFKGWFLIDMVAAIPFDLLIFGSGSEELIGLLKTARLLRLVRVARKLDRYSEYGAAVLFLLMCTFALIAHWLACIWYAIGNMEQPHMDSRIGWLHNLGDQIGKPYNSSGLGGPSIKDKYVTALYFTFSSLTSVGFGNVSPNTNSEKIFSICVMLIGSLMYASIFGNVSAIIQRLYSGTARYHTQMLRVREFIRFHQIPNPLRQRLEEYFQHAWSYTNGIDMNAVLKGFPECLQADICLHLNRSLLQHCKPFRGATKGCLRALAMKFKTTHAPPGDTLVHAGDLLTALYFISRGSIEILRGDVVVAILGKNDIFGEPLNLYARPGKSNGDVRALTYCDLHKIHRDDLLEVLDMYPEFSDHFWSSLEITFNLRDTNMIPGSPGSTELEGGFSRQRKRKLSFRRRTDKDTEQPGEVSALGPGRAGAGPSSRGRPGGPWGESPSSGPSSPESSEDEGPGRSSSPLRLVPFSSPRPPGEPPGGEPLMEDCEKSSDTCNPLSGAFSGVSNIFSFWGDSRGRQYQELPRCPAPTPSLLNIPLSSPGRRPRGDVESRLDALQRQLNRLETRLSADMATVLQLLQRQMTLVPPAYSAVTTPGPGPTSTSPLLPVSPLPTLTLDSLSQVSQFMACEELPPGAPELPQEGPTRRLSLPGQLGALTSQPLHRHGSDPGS
Summary of the method: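 hERG-expressing CHO cells grown at 32 °C in Ham's F-12 with 10% FBS and Geneticin. Population patch clamp, perforated with 100 µg/mL amphotericin B. PBS with Ca/Mg outside; 140 mM KCl, 2 mM MgCl2, 1 mM EGTA, 20 mM HEPES pH 7.3 inside. Holding -80 mV, step to 40 mV for 2 s, then -50 mV for 2 s. Peak tail current compared before and after 5 min with compound at 30 µM, n = 4.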

[3] = 1-octanol/aqueous buffer solution partition coefficient, log D of the compound at pH 7.4 by UV-vis/HPLC method; assay type: physicochemical
Summary of the method: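 Octanol/buffer partition coefficient at pH 7.4, estimated chromatographically by HPLC with UV–vis detection, using conditions adapted from a published method.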

Mus musculus [4] = test: Antidiabetic activity in HFD-fed C57BL/6J mouse assessed as decrease in blood glucose level at 100 mg/kg, po pretreated for 1 hr followed by glucose challenge after 1 hr of compound dosing measured up to 120 mins post glucose challenge by OGTT; assay type: functional, organism-based
Summary of the method: (§1)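 Male C57BL/6J mice on high-fat diet for ten days. Fasted from morning and grouped by weight and blood glucose at 4 h. Vehicle (0.5% methylcellulose) or compound given orally at 5.5 h; oral glucose 5 g/kg given 1 h later.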

[5] = Cmax in ICR mouse at 1 mg/kg, po administered as cassette dose by LC/MS/MS analysis; assay type: ADME, organism-based; parameters: dose 1 mg/kg, route oral; details: in vivo
Summary of the method: (§2)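 Non-fasted male ICR mice, 8 weeks old, n = 3, dosed by cassette: 0.1 mg/kg iv, or 1 mg/kg po as a suspension in 0.5% methylcellulose. Plasma deproteinized with acetonitrile and measured by LC/MS/MS. AUC taken over 0–8 h.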

[6] = biological target: Somatostatin receptor type 3 (Homo sapiens) (UniProt P32745); test: Inhibition of human SSTR3 at 10 uM by radioligand binding assay relative to control
Somatostatin receptor type 3 (Homo sapiens), sequence (P32745 whole entry): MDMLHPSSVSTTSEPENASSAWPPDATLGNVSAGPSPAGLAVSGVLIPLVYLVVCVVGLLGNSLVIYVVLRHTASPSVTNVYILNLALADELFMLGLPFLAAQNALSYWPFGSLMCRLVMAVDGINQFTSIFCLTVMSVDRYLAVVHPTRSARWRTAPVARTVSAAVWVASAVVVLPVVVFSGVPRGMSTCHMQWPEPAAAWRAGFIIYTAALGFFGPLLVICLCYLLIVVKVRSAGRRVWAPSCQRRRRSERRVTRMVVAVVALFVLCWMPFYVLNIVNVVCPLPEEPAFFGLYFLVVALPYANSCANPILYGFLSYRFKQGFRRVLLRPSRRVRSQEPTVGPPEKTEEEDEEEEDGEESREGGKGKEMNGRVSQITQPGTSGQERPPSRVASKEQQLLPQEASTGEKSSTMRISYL

Mus musculus [7] = test: Antidiabetic activity in HFD-fed SSTR5 knockout C57BL/6J mouse assessed as decrease in blood glucose level administered po pretreated for 1 hr followed by glucose challenge after 1 hr of compound dosing measured up to 120 mins post glucose challenge by OGTT; assay type: functional, organism-based
[8] = Intrinsic clearance in human liver microsomes at 1 uM after 15 to 30 mins in presence of NADPH by LC/MS/MS analysis; assay type: ADME, microsome; details: read-out: CLH
Summary of the method: (§3)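 Liver microsomes at 0.2 mg/mL protein in 50 mM potassium phosphate buffer pH 7.4 with compound at 1 µM. Reaction started with an NADPH-generating system (5 mM MgCl2, 5 mM glucose-6-phosphate, 0.5 mM β-NADP+, 1.5 U/mL G6PDH). Stopped with acetonitrile at 15 and 30 min; analysed by LC/MS/MS. Metabolic velocity taken from the slope of concentration versus time.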

Mus musculus [9] = test: Antidiabetic activity in HFD-fed C57BL/6J mouse assessed as decrease in blood glucose AUC at 100 mg/kg, po pretreated for 1 hr followed by glucose challenge after 1 hr of compound dosing measured up to 120 mins post glucose challenge by OGTT; assay type: functional, organism-based; summary of the method: as §1
[10] = AUC (0 to 8 hrs) in ICR mouse at 1 mg/kg, po administered as cassette dose by LC/MS/MS analysis; assay type: ADME, organism-based; parameters: dose 1 mg/kg, time < 8 hr, route oral; details: in vivo; summary of the method: as §2
[11] = Intrinsic clearance in mouse liver microsomes at 1 uM after 15 to 30 mins in presence of NADPH by LC/MS/MS analysis; assay type: ADME, microsome; details: read-out: CLH; summary of the method: as §3
Mus musculus [12] = test: Antidiabetic activity in HFD-fed C57BL/6J mouse assessed as increase in insulin secretion at 100 mg/kg, po pretreated for 1 hr followed by glucose challenge after 1 hr of compound dosing measured up to 120 mins post glucose challenge by OGTT
[13] = biological target: Somatostatin receptor type 1 (Homo sapiens) (UniProt P30872); test: Inhibition of human SSTR1 at 10 uM by radioligand binding assay relative to control
Somatostatin receptor type 1 (Homo sapiens), sequence (P30872 whole entry): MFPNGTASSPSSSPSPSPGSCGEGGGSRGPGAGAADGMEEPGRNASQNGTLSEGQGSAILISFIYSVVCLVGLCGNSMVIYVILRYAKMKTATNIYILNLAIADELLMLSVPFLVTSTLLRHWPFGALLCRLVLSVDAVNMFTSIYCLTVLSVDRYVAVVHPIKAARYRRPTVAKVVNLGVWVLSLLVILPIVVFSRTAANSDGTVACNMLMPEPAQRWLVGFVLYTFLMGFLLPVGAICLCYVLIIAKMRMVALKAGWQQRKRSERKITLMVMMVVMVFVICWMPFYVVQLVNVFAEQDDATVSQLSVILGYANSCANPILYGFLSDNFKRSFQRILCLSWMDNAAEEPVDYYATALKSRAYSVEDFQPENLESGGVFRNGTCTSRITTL

[14] = biological target: Somatostatin receptor type 2 (Homo sapiens) (UniProt P30874); test: Inhibition of human SSTR2 at 10 uM by radioligand binding assay relative to control
Somatostatin receptor type 2 (Homo sapiens), sequence (P30874 whole entry): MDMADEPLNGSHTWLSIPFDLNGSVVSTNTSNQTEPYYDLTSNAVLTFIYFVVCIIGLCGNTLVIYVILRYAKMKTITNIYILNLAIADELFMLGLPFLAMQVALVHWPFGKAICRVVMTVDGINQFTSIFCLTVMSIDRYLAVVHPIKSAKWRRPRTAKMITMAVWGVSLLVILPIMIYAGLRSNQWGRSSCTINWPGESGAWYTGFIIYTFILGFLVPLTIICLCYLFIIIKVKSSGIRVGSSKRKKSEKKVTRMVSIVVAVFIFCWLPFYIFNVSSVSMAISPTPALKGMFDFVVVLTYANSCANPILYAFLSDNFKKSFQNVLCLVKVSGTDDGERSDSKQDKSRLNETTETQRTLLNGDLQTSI

[15] = Volume of distribution at steady state in ICR mouse at 0.1 mg/kg, iv administered as cassette dose by LC/MS/MS analysis; assay type: ADME, organism-based; details: in vivo, read-out: Vdss; summary of the method: as §2
[16] = Oral bioavailability in ICR mouse at 1 mg/kg administered as cassette dose by LC/MS/MS analysis; assay type: ADME, organism-based; details: in vivo; summary of the method: as §2
[17] = Solubility of the compound in aqueous buffer solution at pH 6.8 after 18 hrs by HPLC analysis; assay type: physicochemical
Summary of the method: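 0.4 mg compound in 0.4 mL aqueous buffer, pH 6.8 (Japanese Pharmacopoeia second disintegration fluid). Shaken at 500 rpm at 37 °C for 18 h, then filtered; dissolved concentration measured by HPLC.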

Mus musculus [18] = test: Antidiabetic activity in HFD-fed C57BL/6J mouse assessed as decrease in blood glucose level administered po pretreated for 1 hr followed by glucose challenge after 1 hr of compound dosing measured up to 120 mins post glucose challenge by OGTT; assay type: functional, organism-based
Summary of the method: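 Male C57BL/6J mice on high-fat diet for ten days. Fasted overnight and grouped by weight and blood glucose at 12.5 h. Compound given orally at 1, 3, 10 or 30 mg/kg in 0.5% methylcellulose at 15 h; oral glucose 5 g/kg at 16 h.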

[19] = Tmax in ICR mouse at 1 mg/kg, po administered as cassette dose by LC/MS/MS analysis; assay type: ADME, organism-based; details: in vivo; summary of the method: as §2
[20] = biological target: Somatostatin receptor type 4 (Homo sapiens) (UniProt P31391); test: Inhibition of human SSTR4 at 10 uM by radioligand binding assay relative to control
Somatostatin receptor type 4 (Homo sapiens), sequence (P31391 whole entry): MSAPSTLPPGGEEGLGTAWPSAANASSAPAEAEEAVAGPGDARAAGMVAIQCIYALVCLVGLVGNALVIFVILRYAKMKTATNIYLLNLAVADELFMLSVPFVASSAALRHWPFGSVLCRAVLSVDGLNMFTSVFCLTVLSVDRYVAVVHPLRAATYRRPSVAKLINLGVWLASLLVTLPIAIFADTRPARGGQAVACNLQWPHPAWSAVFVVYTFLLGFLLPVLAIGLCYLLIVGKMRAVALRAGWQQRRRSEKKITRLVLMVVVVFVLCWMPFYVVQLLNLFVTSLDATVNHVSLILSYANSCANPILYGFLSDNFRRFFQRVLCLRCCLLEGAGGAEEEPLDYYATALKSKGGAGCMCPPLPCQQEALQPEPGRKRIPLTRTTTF

[21] = Total clearance in ICR mouse at 0.1 mg/kg, iv administered as cassette dose by LC/MS/MS analysis; assay type: ADME, organism-based; details: in vivo; summary of the method: as §2
Mus musculus [22] = test: Toxicity in HFD-fed C57BL/6J mouse assessed as induction of hypoglycemia at 100 mg/kg, po after 1 hr; assay type: organism-based; details: in vivo

Compound | IC50 [1] | IC50 [2] | inhibition at 5 min, 30 µM (hERG (KCNH2)) | logD [3] | further results
CCOc1cc(CN2CC3(CC(c4ccc(CO)cc4)=NO3)C2)cc(OCC)c1-c1ccc(F)cc1 | 430 nM | 1000 nM | – | – | –
CCOc1cc(CN2CC3(CC(c4ccc(C(=O)O)cc4Cl)=NO3)C2)cc(OCC)c1-c1ccc(F)cc1 | 31 nM | 46 nM | 40% | 3.5 | –
CCOc1cc(CN2CC3(CC(c4ccc(C(=O)O)cn4)=NO3)C2)cc(OCC)c1-c1ccc(F)cc1 | 20 nM | 61 nM | – | – | –
CCOc1cc(C(=O)N2CC3(CC(c4ccc(C(=O)O)cc4)=NO3)C2)cc(OCC)c1-c1ccc(F)cc1 | > 10000 nM | > 10000 nM | 7.9% | 2.8 | –
CCOc1cc(CN2CC3(CC(c4ccccc4)=NO3)C2)cc(OCC)c1-c1ccc(F)cc1 | 980 nM | 2800 nM | – | – | –
CCOc1cc(CN2CC3(CC(c4ccc(C(N)=O)cc4)=NO3)C2)cc(OCC)c1-c1ccc(F)cc1 | 150 nM | 150 nM | – | – | –
CCOc1cc(CN2CC3(CC(N4CCC(C(=O)O)C4)=NO3)C2)cc(OCC)c1-c1ccc(F)cc1 (stereo unspecified) | 48 nM | 190 nM | 17% | 2.9 | –
CCOc1cc(CN2CC3(CC(N4CC(C(=O)O)C4)=NO3)C2)cc(OCC)c1-c1ccc(F)cc1 | 120 nM | 200 nM | 8.1% | 2.9 | –
CCOc1cc(CN2CC3(CC(N4CCC(C(=O)O)CC4)=NO3)C2)cc(OCC)c1-c1ccc(F)cc1 | – | – | 5.6% | – | Activity (Mus musculus [4]): Active; Cmax [5]: 74.8 ng/mL; inhibition [6]: 14%; Activity (Mus musculus [7]): inactive; microsomal CLint at 1 µM [8]: < 10 µL/min/mg; Activity (Mus musculus [9]): Active; AUC(0-t) at 8 h [10]: 332 ng·h/mL; microsomal CLint at 1 µM [11]: 19 µL/min/mg; Activity (Mus musculus [12]): Active; inhibition [13]: 11%; inhibition [14]: 8%; Vd [15]: 3.05 L/kg; bioavailability [16]: 58%; solubility at 18 h [17]: 260 µg/mL (≈ 508 µM); Activity (Mus musculus [18]): Dose-dependent effect; Tmax [19]: 2 h; inhibition [20]: 10%; clearance [21]: 29.3 mL/min/kg; Activity (Mus musculus [22]): Non-Toxic
CCOc1cc(CN2CC3(CC(c4ccc(CC(=O)O)cc4)=NO3)C2)cc(OCC)c1-c1ccc(F)cc1 | 74 nM | 220 nM | – | – | –
